From ChEMBL document CHEMBL3864154, “Discovery and preliminary structure-activity relationship of 1H-indazoles with promising indoleamine-2,3-dioxygenase 1 (IDO1) inhibition properties” (Bioorg Med Chem, 2016)

Columns and labels:
[1] = biological target: T1, Indoleamine 2,3-dioxygenase 1 (Homo sapiens, UniProt P14902); assay: Inhibition of recombinant human N-terminus IDO1 expressed in Escherichia coli assessed as N-formylkynurenine formation at 1 uM using L-tryptophan as substrate measured after 180 mins by UV absorbance based assay
Target sequence in this assay (P14902 whole entry, looked up): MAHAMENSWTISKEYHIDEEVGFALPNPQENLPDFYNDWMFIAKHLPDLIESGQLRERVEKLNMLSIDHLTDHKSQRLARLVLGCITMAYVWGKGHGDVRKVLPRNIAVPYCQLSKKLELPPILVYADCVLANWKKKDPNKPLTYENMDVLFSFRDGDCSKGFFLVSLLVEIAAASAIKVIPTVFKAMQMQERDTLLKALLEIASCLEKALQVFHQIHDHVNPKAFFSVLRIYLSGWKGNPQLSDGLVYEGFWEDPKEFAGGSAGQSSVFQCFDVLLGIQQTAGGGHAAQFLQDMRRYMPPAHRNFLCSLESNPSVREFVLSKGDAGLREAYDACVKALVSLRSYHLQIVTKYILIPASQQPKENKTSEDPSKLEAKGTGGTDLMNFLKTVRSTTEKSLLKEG

[2] = biological target: T1, Indoleamine 2,3-dioxygenase 1; assay: Inhibition of recombinant human N-terminus IDO1 expressed in Escherichia coli assessed as N-formylkynurenine formation at 10 uM using L-tryptophan as substrate measured after 180 mins by UV absorbance based assay
Procedure, shortened: (§1)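 Human N-terminal IDO1 expressed in E. coli, Ni affinity-purified; 40 nmol/L enzyme with 900 μmol/L tryptophan plus coupled reaction components in IDO1 assay buffer, 0.5% DMSO final, room temperature, 180 min. N-formylkynurenine read by UV absorbance at 321 nm. Blank lacks enzyme; positive control lacks inhibitor.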
Target sequence in this assay (P14902 whole entry, looked up): as above

[3] = biological target: T1, Indoleamine 2,3-dioxygenase 1; assay: Inhibition of recombinant human N-terminus IDO1 expressed in Escherichia coli assessed as N-formylkynurenine formation at 100 uM using L-tryptophan as substrate measured after 180 mins by UV absorbance based assay; procedure, shortened: as §1
Target sequence in this assay (P14902 whole entry, looked up): as above

[4] = biological target: T1, Indoleamine 2,3-dioxygenase 1; assay: Inhibition of recombinant human N-terminus IDO1 expressed in Escherichia coli assessed as N-formylkynurenine formation using L-tryptophan as substrate measured after 180 mins by UV absorbance based assay
Procedure, shortened: (§2)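 E. coli-expressed, Ni affinity-purified human N-terminal IDO1 at 40 nmol/L with 900 μmol/L tryptophan, coupled reaction components, 0.5% DMSO final, room temperature, 180 min; N-formylkynurenine read at 321 nm. Duplicates per concentration; % activity relative to no-inhibitor control, fitted by sigmoidal dose-response nonlinear regression; IC50 at half-maximal activity.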
Target sequence in this assay (P14902 whole entry): as the sequence (P14902 whole entry, looked up) above

[5] = biological target: T1, Indoleamine 2,3-dioxygenase 1; assay: Inhibition of recombinant human N-terminus IDO1 expressed in Escherichia coli assessed as residual activity at -8.8 log[compound]/M using L-tryptophan as substrate measured after 180 mins by UV absorbance based assay relative to control; procedure, shortened: as §2
Target sequence in this assay (P14902 whole entry, looked up): as above

[6] = biological target: T1, Indoleamine 2,3-dioxygenase 1; assay: Inhibition of recombinant human N-terminus IDO1 expressed in Escherichia coli assessed as residual activity at -8.3 log[compound]/M using L-tryptophan as substrate measured after 180 mins by UV absorbance based assay relative to control; procedure, shortened: as §2
Target sequence in this assay (P14902 whole entry, looked up): as above

[7] = biological target: T1, Indoleamine 2,3-dioxygenase 1; assay: Inhibition of recombinant human N-terminus IDO1 expressed in Escherichia coli assessed as residual activity at -7.8 log[compound]/M using L-tryptophan as substrate measured after 180 mins by UV absorbance based assay relative to control; procedure, shortened: as §2
Target sequence in this assay (P14902 whole entry, looked up): as above

[8] = biological target: T1, Indoleamine 2,3-dioxygenase 1; assay: Inhibition of recombinant human N-terminus IDO1 expressed in Escherichia coli assessed as residual activity at -7.3 log[compound]/M using L-tryptophan as substrate measured after 180 mins by UV absorbance based assay relative to control; procedure, shortened: as §2
[9] = biological target: T1, Indoleamine 2,3-dioxygenase 1; assay: Inhibition of recombinant human N-terminus IDO1 expressed in Escherichia coli assessed as residual activity at -6.9 log[compound]/M using L-tryptophan as substrate measured after 180 mins by UV absorbance based assay relative to control; procedure, shortened: as §2
[10] = biological target: T1, Indoleamine 2,3-dioxygenase 1; assay: Inhibition of recombinant human N-terminus IDO1 expressed in Escherichia coli assessed as residual activity at -6.4 log[compound]/M using L-tryptophan as substrate measured after 180 mins by UV absorbance based assay relative to control; procedure, shortened: as §2
[11] = biological target: T1, Indoleamine 2,3-dioxygenase 1; assay: Inhibition of recombinant human N-terminus IDO1 expressed in Escherichia coli assessed as residual activity at -5.9 log[compound]/M using L-tryptophan as substrate measured after 180 mins by UV absorbance based assay relative to control; procedure, shortened: as §2
[12] = biological target: T1, Indoleamine 2,3-dioxygenase 1; assay: Inhibition of recombinant human N-terminus IDO1 expressed in Escherichia coli assessed as residual activity at -5.4 log[compound]/M using L-tryptophan as substrate measured after 180 mins by UV absorbance based assay relative to control; procedure, shortened: as §2
[13] = biological target: T1, Indoleamine 2,3-dioxygenase 1; assay: Inhibition of recombinant human N-terminus IDO1 expressed in Escherichia coli assessed as residual activity at -5 log[compound]/M using L-tryptophan as substrate measured after 180 mins by UV absorbance based assay relative to control; procedure, shortened: as §2
[14] = biological target: T1, Indoleamine 2,3-dioxygenase 1; assay: Inhibition of recombinant human N-terminus IDO1 expressed in Escherichia coli assessed as residual activity at -4.5 log[compound]/M using L-tryptophan as substrate measured after 180 mins by UV absorbance based assay relative to control; procedure, shortened: as §2

SMILES	inhibition [1] [%]	inhibition [2] [%]	inhibition [3] [%]	other results
O=C(O)c1ccc(CNc2ncnc3[nH]ncc23)cc1	3	3	9	–
O=C(O)c1cccc(CNc2ncnc3[nH]ncc23)c1	2	2	7	–
O=C(O)c1cc(CNc2cc(Br)cc3[nH]ncc23)ccc1O	–	38	88	–
O=C(O)Cc1ccc(CNc2cc(Br)cc3[nH]ncc23)cc1	–	27	79	–
Cc1nc(NCc2cccc(C(=O)O)c2)c2cn[nH]c2n1	3	5	32	–
O=C(O)c1ccc(C(CO)Nc2cc(Br)cc3[nH]ncc23)cc1 (centres undefined)	–	19	68	–
O=C(O)c1ccc(CNc2cccc3[nH]ncc23)cc1	–	1	24	–
O=C(CNc1cc(Br)cc2[nH]ncc12)Nc1ccc(C(=O)O)cc1	3	12	37	–
O=C(O)c1ccc(CNc2cc(Br)cc3[nH]ncc23)cc1	19	49 to 58	91 to 94	–
O=C(O)c1ccc(C(O)CNc2cc(Br)cc3[nH]ncc23)cc1 (centres undefined)	–	31	73	–
Oc1ccccc1CNc1cc(Br)cc2[nH]ncc12	–	41	100	–
Brc1cc(NCc2ccccc2)c2cn[nH]c2c1	–	37	100	–
O=C(O)c1cccc(COc2cc(Br)cc3[nH]ncc23)c1	–	7	40	–
Oc1ccc(CNc2cc(Br)cc3[nH]ncc23)cc1	–	70	100	IC50 [4]: 5.3 µM; Activity [5]: 92%; Activity [6]: 91%; Activity [7]: 91%; Activity [8]: 88%; Activity [9]: 87%; Activity [10]: 82%; Activity [11]: 71%; Activity [12]: 51%; Activity [13]: 26%; Activity [14]: 9%
O=C(O)c1cccc(CNc2cc(Br)cc3[nH]ncc23)c1	–	21	74	–
O=C(CNc1cc(Br)cc2[nH]ncc12)NC1CCOCC1	4	8	34	–
Cc1nc(NCc2ccc(C(=O)O)cc2)c2cn[nH]c2n1	3	5	37	–
Clc1ccc(CNc2cc(Br)cc3[nH]ncc23)cc1	–	42	100	–
NS(=O)(=O)NCCNc1nonc1/C(=N/O)Nc1ccc(F)c(Br)c1	–	100	–	–
Cc1ccc(CNc2cc(Br)cc3[nH]ncc23)cc1	–	20	84	–
O=C(O)c1ccc(COc2cc(Br)cc3[nH]ncc23)cc1	–	18	69	–
